IC50, apparent koff and apparent kon data for one compound are collected here from paper PMC2606940 (The Journal of General Physiology, 2009).

Test [1] addresses T1, CLC-0 E166C/E127Q/K519M mutant (Torpedo marmorata, UniProt P21564, C212S/E127Q/E166C/K519M).
T1 sequence (P21564 1-805 E127Q/E166C/C212S/K519M): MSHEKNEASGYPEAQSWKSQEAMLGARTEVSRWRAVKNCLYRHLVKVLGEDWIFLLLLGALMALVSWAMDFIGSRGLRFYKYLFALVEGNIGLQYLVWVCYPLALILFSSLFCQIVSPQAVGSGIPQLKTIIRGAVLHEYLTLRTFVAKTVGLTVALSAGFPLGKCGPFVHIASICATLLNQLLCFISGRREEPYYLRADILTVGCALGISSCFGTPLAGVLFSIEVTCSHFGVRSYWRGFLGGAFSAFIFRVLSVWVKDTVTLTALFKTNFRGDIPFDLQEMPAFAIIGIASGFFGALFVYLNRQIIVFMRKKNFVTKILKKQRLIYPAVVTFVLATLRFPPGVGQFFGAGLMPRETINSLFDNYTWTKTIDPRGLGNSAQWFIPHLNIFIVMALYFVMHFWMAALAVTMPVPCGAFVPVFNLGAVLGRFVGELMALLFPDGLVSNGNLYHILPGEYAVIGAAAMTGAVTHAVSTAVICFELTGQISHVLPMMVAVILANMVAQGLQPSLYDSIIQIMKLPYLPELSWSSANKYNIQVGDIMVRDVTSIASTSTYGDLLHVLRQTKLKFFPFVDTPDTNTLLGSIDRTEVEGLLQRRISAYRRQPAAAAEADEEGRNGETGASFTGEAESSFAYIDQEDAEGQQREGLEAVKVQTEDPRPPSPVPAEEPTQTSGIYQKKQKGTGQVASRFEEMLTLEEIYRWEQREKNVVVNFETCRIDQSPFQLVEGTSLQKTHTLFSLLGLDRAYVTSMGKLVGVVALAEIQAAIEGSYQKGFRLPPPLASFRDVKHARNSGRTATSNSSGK
Type of test: cell-based. The settings on record: for IC50: read-out: Apparent affinity (K1/2). In a few lines: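 CLC-0 mutants (C212S background) were lipofectamine-transfected into HEK293 cells and recorded 1–3 d later from inside-out patches. Pipette and bath contained 130 mM NaCl, 5 MgCl2, 10 HEPES and 1 EGTA (pH 7.4). Test compound was perfused onto the cytoplasmic side. A +80 mV prepulse preceded steps to steady state. The last-10-ms current was normalized to bracketing blocker-free controls and fitted to a Langmuir function for K1/2.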

For test [2], the target named is T2, CLC-0 E166C/E127Q/K519E mutant (Torpedo marmorata, UniProt P21564, C212S/E127Q/E166C/K519E).
T2 sequence (P21564 1-805 E127Q/E166C/C212S/K519E): T1 sequence (P21564 1-805 E127Q/E166C/C212S/K519M) with M519E
Type of test: cell-based. The settings on record: read-out: Apparent affinity (K1/2). In a few lines:
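CLC-0 mutants in the C212S background were transfected into HEK293 cells with lipofectamine and recorded 1–3 d later as excised inside-out patches. Both sides held 130 mM NaCl, 5 mM MgCl2, 10 mM HEPES and 1 mM EGTA, pH 7.4. CPA was perfused continuously onto the cytoplasmic face. Steady-state current over the last 10 ms was normalized to bracketing blocker-free controls and fitted to a Langmuir function for K1/2. Values are mean ± SEM of ~4–6 patches.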

Each structure is given as a SMILES string. Numbering of substitutions follows the chain as printed. Where two headings read alike, the source gives them in different places.

As to `O=C(O)COc1ccc(Cl)cc1` [CPA, p-chlorophenoxy acetate], the IC50 in test [1] (−40 mV) is 457 ± 30 µM; in test [1] (−60 mV) it was 240 ± 13 µM; in test [1] (−80 mV), 132 ± 6 µM; in test [1] (−100 mV), 75 ± 3 µM; in test [1] (−120 mV), 47 ± 3 µM; in test [1] (−140 mV), 31 ± 2 µM. Moreover, the IC50 in test [1] (−160 mV) is 22 ± 2 µM; in test [2] (−40 mV), 586 ± 52 µM; in test [2] (−60 mV), 327 ± 24 µM; in test [2] (−80 mV), 198 ± 14 µM; in test [2] (−100 mV), 123 ± 9 µM; in test [2] (−120 mV), 87 ± 6 µM. Also, the IC50 was 62 ± 5 µM in test [2] (−140 mV) and 44 ± 5 µM in test [2] (−160 mV). The apparent koff in test [1] (−160 mV) turned out to be 11.4 s⁻¹. Moreover, the apparent kon in test [1] (−160 mV) is 460000 M⁻¹ s⁻¹.
